Measured values from ChEMBL document CHEMBL6083235, “Synthesis, evaluation and mechanistic insights of novel IMPDH inhibitors targeting ESKAPEE bacteria” (Eur J Med Chem, 2024).
Calls of active or inactive are those of the source. No cut-off for these calls is given here.

Experiments:
[1] = target: T1, Inosine-5'-monophosphate dehydrogenase (Pseudomonas aeruginosa (strain ATCC 15692 / DSM 22644 / CIP 104116 / JCM14847 / LMG 12228 / 1C / PRS 101 / PAO1)) (UniProt Q9HXM5); assay: Inhibition of Pseudomonas aeruginosa IMPDH extracted form Escherichia coli BL21 (DE3)pDIA17 assessed as formation of NADH at 50 uM relative to control
T1 sequence (whole entry): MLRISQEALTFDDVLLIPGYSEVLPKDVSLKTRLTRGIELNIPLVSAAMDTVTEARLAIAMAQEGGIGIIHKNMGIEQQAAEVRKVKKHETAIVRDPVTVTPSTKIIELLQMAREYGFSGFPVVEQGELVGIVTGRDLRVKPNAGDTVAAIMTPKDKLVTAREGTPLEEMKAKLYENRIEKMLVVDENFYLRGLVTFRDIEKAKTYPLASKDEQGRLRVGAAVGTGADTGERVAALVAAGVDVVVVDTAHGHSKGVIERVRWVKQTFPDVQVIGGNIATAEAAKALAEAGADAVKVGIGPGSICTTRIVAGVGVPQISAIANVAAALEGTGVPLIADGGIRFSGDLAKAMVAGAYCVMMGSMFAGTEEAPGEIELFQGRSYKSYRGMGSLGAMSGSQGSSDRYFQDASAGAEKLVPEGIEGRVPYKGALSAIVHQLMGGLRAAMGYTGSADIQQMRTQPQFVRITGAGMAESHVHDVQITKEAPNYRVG
In short: (§1)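 His-tagged wild-type IMPDH (E. coli, P. aeruginosa or S. aureus) made in E. coli BL21(DE3)/pDIA17, purified by metal-affinity then gel filtration. NADH formation followed at 340 nm, 30 °C, with 0.2 mM IMP, 0.4 mM NAD⁺, 0.2 mM MgATP, 2 mM MgCl₂. Buffers: pa Tris-HCl 50 mM pH 8; ec Tris-HCl 50 mM pH 8, KCl 50 mM; sa Na₂CO₃ 50 mM pH 9.2, KCl 20 mM. Compound at 50 μM; % inhibition vs compound-free activity.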

[2] = target: T2, Inosine-5'-monophosphate dehydrogenase (Pseudomonas aeruginosa (strain ATCC 15692 / DSM 22644 / CIP 104116 / JCM14847 / LMG 12228 / 1C / PRS 101 / PAO1), UniProt Q9HXM5); assay: Inhibition of Pseudomonas aeruginosa IMPDH extracted form Escherichia coli BL21 (DE3)pDIA17 assessed as formation of NADH; conditions: read-out: I50
T2 sequence (Q9HXM5 whole entry): T1 sequence (whole entry)

[3] = target: Inosine-5'-monophosphate dehydrogenase 2 (Homo sapiens) (UniProt P12268); assay: Inhibition of human IMPDH2 extracted form Escherichia coli BL21 (DE3)pDIA17 assessed as formation of NADH at 50 uM
[4] = Inhibition of Pseudomonas aeruginosa IMPDH delta Bateman domain extracted form Escherichia coli BL21 (DE3)pDIA17 assessed as formation of NADH; conditions: read-out: I50
In short: (§2)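 Bateman-domain-deleted IMPDH (E. coli or P. aeruginosa) from E. coli BL21(DE3)/pDIA17; NADH at 340 nm, 30 °C, 0.2 mM IMP, 0.4 mM NAD⁺, 0.2 mM MgATP, 2 mM MgCl₂; buffers as per variant (ec Tris-HCl pH 9/KCl 100 mM; pa Tris-HCl pH 8/KCl 100 mM). I50 by dose-response logistic fit, at least three experiments.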

[5] = tested on: Caco-2; assay: Cytotoxicity against human Caco-2 cells assessed as cell viability at 10 uM measured after 72 hrs by Alamar blue assay; format: toxicity, cell-based; conditions: caco-2, 72 h
In short: (§3)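 Confluent Caco-2 monolayers (seeded 1.10⁵ cells/cm², 48 h growth; DMEM 25 mM glucose, 10 % FBS, NEAA, 37 °C, 5 % CO₂) exposed 72 h; vehicle 0.1 % DMSO, 0.2 % Triton X-100 as cytotoxic control. Rinsed with PBS, 5 % Alamar Blue in FBS-free medium 30 min at 37 °C; resorufin fluorescence (ex 530/em 570 nm) relative to DMSO. Mean ± SEM, three independent experiments.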

[6] = tested on: Escherichia coli; assay: Inhibition of Escherichia coli IMPDH delta Bateman domain extracted form Escherichia coli BL21 (DE3)pDIA17 assessed as formation of NADH at 50 uM relative to control
In short: (§4)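 Bateman-domain-deleted IMPDH (E. coli or P. aeruginosa), His-tagged, made in E. coli BL21(DE3)/pDIA17. NADH formation at 340 nm, 30 °C, 0.2 mM IMP, 0.4 mM NAD⁺, 0.2 mM MgATP, 2 mM MgCl₂. Buffer: ec Tris-HCl 50 mM pH 9, KCl 100 mM; pa Tris-HCl 50 mM pH 8, KCl 100 mM. Compound 50 μM; % inhibition relative to uninhibited enzyme.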

[7] = target: T3, Inosine-5'-monophosphate dehydrogenase (Escherichia coli K-12) (UniProt P0ADG7); assay: Inhibition of Escherichia coli IMPDH extracted form Escherichia coli BL21 (DE3)pDIA17 assessed as formation of NADH at 50 uM relative to control; in short: as §1
T3 sequence (whole entry): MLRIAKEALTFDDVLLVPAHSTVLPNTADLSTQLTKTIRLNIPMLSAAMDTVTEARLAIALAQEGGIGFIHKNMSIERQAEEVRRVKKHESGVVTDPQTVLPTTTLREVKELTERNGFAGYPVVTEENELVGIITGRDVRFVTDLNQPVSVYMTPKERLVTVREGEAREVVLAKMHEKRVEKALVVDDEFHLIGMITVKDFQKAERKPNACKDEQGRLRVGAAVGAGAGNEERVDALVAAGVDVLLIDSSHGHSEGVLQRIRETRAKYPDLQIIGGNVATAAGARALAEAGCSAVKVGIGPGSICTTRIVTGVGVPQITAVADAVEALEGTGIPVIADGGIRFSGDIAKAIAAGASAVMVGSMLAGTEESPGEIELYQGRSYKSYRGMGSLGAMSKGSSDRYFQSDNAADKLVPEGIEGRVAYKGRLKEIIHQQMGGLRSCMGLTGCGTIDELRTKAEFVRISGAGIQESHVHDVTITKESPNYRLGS

[8] = tested on: Staphylococcus aureus; assay: Inhibition of Staphylococcus aureus IMPDH extracted form Escherichia coli BL21 (DE3)pDIA17 assessed as formation of NADH at 50 uM relative to control; in short: as §1
[9] = tested on: Mycobacterium tuberculosis; assay: Inhibition of Mycobacterium tuberculosis TMP kinase using 0.05 dTMP and 0.5 mM MgATP by measuring NADH consumption at 20 uM by coupled spectrophotometric assay
In short: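 Recombinant M. tuberculosis TMP kinase; activity at 30 °C by NADH consumption at 340 nm in a pyruvate kinase/lactate dehydrogenase/nucleoside diphosphate kinase coupled assay (2 units each). Medium: 50 mM Tris-HCl pH 7.4, 50 mM KCl, 2 mM MgCl2, 0.2 mM NADH, 1 mM phosphoenolpyruvate. ATP held at 0.5 mM and dTMP at 0.05 mM; compound at 20 μM.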

[10] = Metabolic stability in mouse liver microsomes assessed as recovery in absence of NADPH measured after 120 mins; format: ADME, Microsome; conditions: read-out: Drug recovery
[11] = Metabolic stability in mouse liver microsomes assessed as recovery in presence of NADPH measured after 120 mins; format: ADME, Microsome; conditions: read-out: Drug recovery
[12] = target: T1, Inosine-5'-monophosphate dehydrogenase (Pseudomonas aeruginosa (strain ATCC 15692 / DSM 22644 / CIP 104116 / JCM14847 / LMG 12228 / 1C / PRS 101 / PAO1)); assay: Non-competitive inhibition of Pseudomonas aeruginosa IMPDH by Lineweaver-Burk plot analysis
In short: (§5)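 Steady-state kinetics of P. aeruginosa ΔBateman IMPDH: initial rates (NADH at 340 nm, 30 °C, Tris-HCl 50 mM pH 8, KCl 100 mM) measured across variable IMP at saturating 2 mM NAD⁺, without or with several inhibitor concentrations; data from at least three experiments fitted to Michaelis–Menten and shown as Lineweaver-Burk plots.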

[13] = tested on: Staphylococcus aureus; assay: Antibacterial activity against methicillin-resistant Staphylococcus aureus ATCC 43300 assessed as growth inhibition at 32 ug/ml relative to control; format: functional
[14] = tested on: Pseudomonas aeruginosa; assay: Inhibition of Pseudomonas aeruginosa IMPDH delta Bateman domain extracted form Escherichia coli BL21 (DE3)pDIA17 assessed as formation of NADH at 50 uM relative to control; in short: as §4
[15] = tested on: Caco-2; assay: Cytotoxicity against human Caco-2 cells assessed as cell viability at 1 uM measured after 72 hrs by Alamar blue assay; format: toxicity, cell-based; conditions: caco-2, 72 h; in short: as §3
[16] = target: T1, Inosine-5'-monophosphate dehydrogenase (Pseudomonas aeruginosa (strain ATCC 15692 / DSM 22644 / CIP 104116 / JCM14847 / LMG 12228 / 1C / PRS 101 / PAO1)); assay: Non-competitive inhibition of Pseudomonas aeruginosa IMPDH in presence of 2 mM NAD+ by Michaelis-Menten equation; in short: as §5
[17] = Inhibition of Escherichia coli IMPDH delta Bateman domain extracted form Escherichia coli BL21 (DE3)pDIA17 assessed as formation of NADH; conditions: read-out: I50; in short: as §2
[18] = Inhibition of Pseudomonas aeruginosa IMPDH delta Bateman domain in presence of detergent by detergent-sensitive enzyme-inhibition assay
In short: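 P. aeruginosa ΔBateman IMPDH dose-response run under reference conditions (0.2 mM IMP, 0.4 mM NAD⁺, 0.2 mM MgATP, 2 mM MgCl₂; Tris-HCl 50 mM pH 8, KCl 100 mM; 30 °C, NADH at 340 nm) with 0.01 % Triton X-100 included, to exclude colloidal aggregation; I50 from logistic fit.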

[19] = Inhibition of Pseudomonas aeruginosa IMPDH delta Bateman domain in absence of detergent; in short: as §2

Inosine-5'-monophosphate dehydrogenase 2 (Homo sapiens), sequence (P12268 2-514 limits assumed): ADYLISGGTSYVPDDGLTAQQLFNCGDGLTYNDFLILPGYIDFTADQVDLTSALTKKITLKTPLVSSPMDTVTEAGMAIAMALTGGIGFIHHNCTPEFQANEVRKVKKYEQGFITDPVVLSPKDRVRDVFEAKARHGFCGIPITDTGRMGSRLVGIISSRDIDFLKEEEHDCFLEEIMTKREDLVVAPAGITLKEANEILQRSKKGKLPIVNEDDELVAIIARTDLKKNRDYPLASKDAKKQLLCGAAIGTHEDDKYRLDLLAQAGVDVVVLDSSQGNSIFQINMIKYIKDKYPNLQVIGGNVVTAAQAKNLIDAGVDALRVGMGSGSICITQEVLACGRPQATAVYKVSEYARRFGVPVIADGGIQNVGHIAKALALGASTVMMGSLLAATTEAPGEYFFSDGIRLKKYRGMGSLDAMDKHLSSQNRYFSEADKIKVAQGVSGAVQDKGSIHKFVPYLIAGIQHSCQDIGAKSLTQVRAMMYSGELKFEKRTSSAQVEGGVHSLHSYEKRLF

CC(C)(NC(=O)NCc1ccccc1)c1cccc(-c2cccs2)c1
inhibition [1]: 15%

CCOc1ncccc1-c1cccc(C(C)(C)NC(=O)Nc2ccc(Cl)c([N+](=O)[O-])c2)c1
inhibition [1]: 95% | IC50 [2]: 0.59 µM

CC(C)(NC(=O)Nc1ccc(Cl)c([N+](=O)[O-])c1)c1cccc(-c2cccnc2F)c1
inhibition [1]: 98% | IC50 [2]: 0.24 µM

CCOC(=O)n1ccc(-c2cccc(C(C)(C)NC(=O)Nc3ccc(Cl)c([N+](=O)[O-])c3)c2)n1
inhibition [1]: 98% | IC50 [2]: 0.16 µM

CC(C)(NC(=O)Nc1ccc(Cl)c([N+](=O)[O-])c1)c1cccc(-c2nccn2Cc2ccccc2)c1
inhibition [1]: 63%

CC(C)(NC(=O)Nc1ccc(Cl)c([N+](=O)[O-])c1)c1cccc(-c2nccs2)c1
inhibition [1]: 97% | IC50 [2]: 0.11 µM

CC(C)(NC(=O)NCc1ccccc1)c1cccc(-c2cc[nH]n2)c1
inhibition [1]: 59%

CCOC(=O)n1cc(-c2cccc(C(C)(C)NC(=O)Nc3ccc(Cl)c([N+](=O)[O-])c3)c2)cn1
inhibition [1]: 87% | IC50 [2]: 0.42 µM

CC(C)(NC(=O)NCc1ccccc1)c1cccc(-c2ccccc2)c1
inhibition [1]: 16%

CC(C)(NC(=O)Nc1ccc(Cl)c([N+](=O)[O-])c1)c1cccc(-c2cn[nH]c2)c1
inhibition [3]: inactive | IC50 [4]: 0.17 µM | Activity [5]: Non-toxic | inhibition [6]: 84% | inhibition [7]: 89% | inhibition [8]: 93% | inhibition [9]: inactive | remaining at 2 h [10]: > 95% | inhibition [1]: 97% | remaining at 2 h [11]: > 95% | inhibition [12]: Active | inhibition at 32 µg/mL [13]: 61.7% | inhibition [14]: 99% | Activity [15]: Non-toxic | inhibition [16]: Active | IC50 [17]: 5.51 µM | IC50 [2]: 0.13 µM

CC(C)(NC(=O)Nc1ccc(Cl)c([N+](=O)[O-])c1)c1cccc(-c2ccco2)c1
inhibition [1]: 99% | IC50 [2]: 0.26 µM

CC(C)(NC(=O)NCc1ccccc1)c1cccc(-c2ccco2)c1
inhibition [3]: inactive | inhibition [6]: 1% | inhibition [1]: 10% | inhibition at 32 µg/mL [13]: 0.49% | inhibition [14]: 6%

CC(C)(NC(=O)Nc1ccc(Cl)c([N+](=O)[O-])c1)c1cccc(-c2cccs2)c1
inhibition [1]: 96% | IC50 [2]: 0.14 µM

CC(C)(NC(=O)NCc1ccccc1)c1cccc(-c2cn[nH]c2)c1
inhibition [1]: 29%

CC(C)(NC(=O)Nc1ccc(Cl)c([N+](=O)[O-])c1)c1cccc(-c2cc[nH]n2)c1
inhibition [3]: inactive | IC50 [4]: 0.16 µM | Activity [5]: Non-toxic | inhibition [6]: 88% | inhibition [7]: 92% | inhibition [8]: 94% | inhibition [9]: inactive | remaining at 2 h [10]: > 95% | inhibition [1]: 99% | remaining at 2 h [11]: > 95% | inhibition [12]: Active | inhibition at 32 µg/mL [13]: 79.3% | inhibition [14]: 98% | Activity [15]: Non-toxic | inhibition [16]: Active | IC50 [17]: 4.95 µM | IC50 [2]: 0.11 µM

CC(C)(NC(=O)Nc1ccc(Cl)c([N+](=O)[O-])c1)c1cccc(-c2c[nH]cn2)c1
inhibition [3]: inactive | IC50 [4]: 0.15 µM | Activity [5]: Non-toxic | inhibition [6]: 90% | inhibition [7]: 88% | inhibition [8]: 89% | inhibition [9]: inactive | IC50 [18]: 0.14 µM | IC50 [19]: 0.15 µM | remaining at 2 h [10]: > 95% | inhibition [1]: 99% | remaining at 2 h [11]: > 95% | inhibition [12]: Active | inhibition at 32 µg/mL [13]: 79.3% | inhibition [14]: 99% | Activity [15]: Non-toxic | inhibition [16]: Active | IC50 [17]: 4.26 µM | IC50 [2]: 0.1 µM

CC(C)(NC(=O)Nc1ccc(Cl)c([N+](=O)[O-])c1)c1cccc(-c2cn(C(c3ccccc3)(c3ccccc3)c3ccccc3)cn2)c1
inhibition [1]: 35%
